Results reported in publication PMC4145829 (Drug Design, Development and Therapy, 2014).
Entries after “also recorded” stand apart in the source; their conditions may differ.

What was measured:
patients = details: cited from earlier work; for Associated clinical toxicities: Table 1
zebrafish embryos = test: Zebrafish toxicity assay; assay type: in vivo; details: for gross morphological changes (in words): zebrafish larvae, exposure to 96 hours
Procedure, shortened: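 Wild-type embryos at 24 hpf, bath-exposed in distilled water (pH 6.8–8) at 28°C with solutions renewed every 24 h. Naïve and 0.1% DMSO vehicle controls were included. Five concentrations, spacing factor 2, within solubility limits; 12 embryos per concentration per replicate; three independent experiments. Toxicity scored at 48 and 96 hpf; NOEC/LOEC derived experimentally; LC50 from pooled mortality via sigmoidal fit.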

[1] = system: subintestinal vessels (SIVs) of zebrafish embryos; test: Zebrafish subintestinal vessel angiogenesis assay; assay type: in vivo; details: for effect on SIV angiogenesis (in words): zebrafish embryos
[2] = Compound precipitation in the test medium; assay type: physicochemical; details: test medium of the zebrafish assays (distilled water, 0.1% DMSO)
[3] = system: human primary endothelial cells; details: cited from earlier work
VEGFR = details: read-out: VEGFR inhibition IC50; biochemical assays; cited from earlier work
[4] = system: chick chorioallantoic membrane; details: cited from earlier work
[5] = system: mouse dorsal air sac model; details: cited from earlier work
[6] = patients enrolled in clinical trial
[7] = concentration not given, 96 hpf

COc1cc2nccc(Oc3ccc(NC(=O)C4(C(=O)Nc5ccc(F)cc5)CC4)cc3)c2cc1OC [Cabozantinib]
Associated clinical toxicities (patients): Multiple systemic toxicities

COc1ccc(/C=C\c2cc(OC)c(OC)c(OC)c2)cc1O [Combretastatin]
gross morphological changes (in words) (zebrafish embryos): coagulation of zebrafish embryos | effect on SIV angiogenesis (in words) ([1]; 96 hpf): lack of anti-angiogenic activity | effect on SIV angiogenesis (in words) ([1]; 96 hpf, listed as combretastatin): Angiogenesis inhibition was not demonstrated | Associated clinical toxicities (patients): Multiple systemic toxicities

C#Cc1cccc(Nc2ncnc3cc(OCCOC)c(OCCOC)cc23)c1 [Erlotinib]
concentration beyond which the compound precipitated [2]: > 1 µM | decrease in the number of SIVs within the basket ([1]; 1 μM, 96 hpf): no effect | regression in SIV length ([1]; 1 μM, 96 hpf): 10% | effect on SIV angiogenesis (in words) ([1]; 96 hpf): Angiogenesis inhibition was not demonstrated | Associated clinical toxicities (patients): Multiple systemic toxicities

CN1CC[C@H](c2c(O)cc(O)c3c(=O)cc(-c4ccccc4Cl)oc23)[C@H](O)C1 [Flavopiridol]
effective anti-angiogenic concentration range (in words) [3]: effective at micromolar concentrations | gross morphological changes (in words) (zebrafish embryos): multiple sub-lethal toxicities like yolk-sac edema, nonprogressive pericardial edema, bent notochord, and jaw deformity; also recorded: Widespread tissue necrosis; also recorded: multiple pathological changes like jaw deformity, pericardial edema, notochord deformity, and patchy necrosis | decrease in the number of SIVs ([1]; 2 μM, 96 hpf): 72% | regression in SIV length ([1]; 2 μM, 96 hpf): 38% | effect on SIV length and basket (in words) ([1]; 2 μM, lectin staining at 72 hpf, Figure 2C): Partial regression of SIVs | Associated clinical toxicities (patients): Multiple systemic toxicities | toxicities in clinical trials (patients): tumor lysis syndrome and febrile neutropenia

Cc1ccc(Nc2nccc(N(C)c3ccc4c(C)n(C)nc4c3)n2)cc1S(N)(=O)=O [Pazopanib]
Associated clinical toxicities (patients): Cardiotoxicity

CNC(=O)c1cc(Oc2ccc(NC(=O)Nc3ccc(Cl)c(C(F)(F)F)c3)c(F)c2)ccn1 [Regorafenib]
IC50 (VEGFR): 13 to 46 nM | gross morphological changes (in words) (zebrafish embryos): nonprogressive pericardial edema in all the embryos subjected to treatment (ie, 36/36) | concentration giving complete regression of SIVs ([1]; 96 hpf): < 1 µM | effect on SIV angiogenesis (in words) ([1]; 96 hpf): complete inhibition of SIV angiogenesis | concentration with significant angiogenesis inhibition in the in vivo CAM assay [4]: 1 to 3 µM

Cc1cc(C)c(/C=C2\C(=O)Nc3ccccc32)[nH]1 [SU5416]
gross morphological changes (in words) (zebrafish embryos): multiple gross morphological abnormalities like yolk-sac edema, shortened body axis, bent notochord, jaw deformity, blood pooling, and un-inflated swim bladder | decrease in the number of SIVs within the basket ([1]; 1 μM, 96 hpf): 85% | regression in SIV length ([1]; 1 μM, 96 hpf): 38% | effect on SIV angiogenesis (in words) ([1]; 96 hpf): incomplete SIV regression | Associated clinical toxicities (patients): Multiple systemic toxicities

CNC(=O)c1cc(Oc2ccc(NC(=O)Nc3ccc(Cl)c(C(F)(F)F)c3)cc2)ccn1 [Sorafenib]
gross morphological changes (in words) (zebrafish embryos): nonprogressive pericardial edema in all the embryos subjected to treatment (ie, 36/36) | concentration giving complete regression of SIVs ([1]; 96 hpf): < 1 µM | effect on SIV angiogenesis (in words) ([1]; 96 hpf): complete inhibition of SIV angiogenesis | Associated clinical toxicities (patients): Cardiotoxicity | concentration with significant angiogenesis inhibition in the in vivo CAM assay [4]: 1 to 3 µM

CCN(CC)CCNC(=O)c1c(C)[nH]c(/C=C2\C(=O)Nc3ccc(F)cc32)c1C [Sunitinib]
Associated clinical toxicities (patients): Cardiotoxicity | patients with congestive cardiac failure (patients; [6]): 11% | patients with decrease in left ventricular ejection fraction (patients; [6]): 28%

Cc1ccc(C(=O)Nc2ccc(S(=O)(=O)O)c3cc(S(=O)(=O)O)cc(S(=O)(=O)O)c23)cc1NC(=O)c1cccc(NC(=O)Nc2cccc(C(=O)Nc3cc(C(=O)Nc4ccc(S(=O)(=O)O)c5cc(S(=O)(=O)O)cc(S(=O)(=O)O)c45)ccc3C)c2)c1 [Suramin]
effective anti-angiogenic concentration range (in words) [3]: effective at micromolar concentrations | LC50 fold higher than the other multikinase inhibitors (zebrafish embryos; 96 hpf): about 200 fold | gross morphological changes (in words) (zebrafish embryos): multiple sub-lethal toxicities like yolk-sac edema, nonprogressive pericardial edema, bent notochord, and jaw deformity; also recorded: multiple pathological changes like jaw deformity, pericardial edema, notochord deformity, and patchy necrosis | inhibition of vessels within the angiogenic basket [1, 7]: 45% | regression / decrease in SIV length [1, 7]: 30% | Associated clinical toxicities (patients): Multiple systemic toxicities | toxicities in clinical trials (patients): neutropenia, neurological dysfunction, and development of renal insufficiency | concentration inhibiting angiogenesis in the CAM assay [4]: 7 µM | fold higher concentration than VEGFR inhibitors in the CAM assay [4]: 7 fold

CO[C@@H]1[C@H](OC(=O)NC(=O)CCl)CC[C@]2(CO2)[C@H]1[C@@]1(C)O[C@@H]1CC=C(C)C [TNP-470]
gross morphological changes (in words) (zebrafish embryos): abnormal notochord morphology | toxicity limiting effectiveness [5]: severe weight loss | regression / decrease in SIV length [1, 7]: 20%–30% | effect on SIV angiogenesis (in words) ([1]; 96 hpf): formation of aberrant SIV extensions | concentration inhibiting angiogenesis in the CAM assay [4]: 100 to 125 µM | fold higher concentration than VEGFR inhibitors in the CAM assay [4]: 100 fold

O=C1CCC(N2C(=O)c3ccccc3C2=O)C(=O)N1 (stereo not shown) [Thalidomide]
effective anti-angiogenic concentration range (in words) [3]: effective at micromolar concentrations | absence of fin development (zebrafish embryos; Figure S3): 100% | concentration with reduction of otolith size and altered fin development (zebrafish embryos; zebrafish embryos): > 300 µM | gross morphological changes (in words) (zebrafish embryos): did not result in gross morphological changes with respect to notochord development and development of cardiac edema | regression / decrease in SIV length [1, 7]: 20%–30% | Associated clinical toxicities (patients): Teratogenic | anti-angiogenic effect in the CAM assay (in words) [4]: does not exhibit anti-angiogenic effects

COc1cc2nccc(Oc3ccc(NC(=O)Nc4cc(C)on4)c(Cl)c3)c2cc1OC [Tivozanib]
concentration giving complete regression in SIVs ([1]; 96 hpf): 5 nM | improvement of progression-free survival (patients; patients with renal cell carcinoma): ~12 months

COc1cc2c(Nc3ccc(Br)cc3F)ncnc2cc1OCC1CCN(C)CC1 [Vandetanib]
IC50 (VEGFR): […] | effect on SIV angiogenesis (in words) ([1]; 96 hpf): incomplete SIV regression | Associated clinical toxicities (patients): Cardiotoxicity

Clc1ccc(Nc2nnc(Cc3ccncc3)c3ccccc23)cc1 [Vatalanib]
gross morphological changes (in words) (zebrafish embryos): multiple gross morphological abnormalities like yolk-sac edema, shortened body axis, bent notochord, jaw deformity, blood pooling, and un-inflated swim bladder | Associated clinical toxicities (patients): Multiple systemic toxicities

Bevacizumab
gross morphological changes (in words) (zebrafish embryos): did not elicit dose-dependent toxicity or a consistent pathological phenotype | effect on SIV angiogenesis (in words) ([1]; 96 hpf): extremely variable results; also recorded: Angiogenesis inhibition was not demonstrated
